# According to ChEMBL document CHEMBL1157968, “Chemical and cytotoxic constituents from the leaves of Cinnamomum kotoense” (2006):
# What was measured:
# Type in all cases: functional
# [1] = system: HeLa; experiment: Cell cycle arrest in human HeLa cells pretreated with 100 uM Boc-Asp(OMe)-fmk for 1 hr assessed as G2/M phase accumulation at 100 uM after 24 hrs by FACS
# In short: (§1)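 HeLa cells pretreated for 1 h with the listed agent (10 mM GSH ethyl ester, 10 µM dexamethasone, 10 µM pifithrin, 100 µM Boc-Asp(OMe)-fmk or 5 µM cyclosporin A), then given 100 µM compound for 24 h. Cells fixed in PBS-MeOH, stained with PI/RNase and analysed by flow cytometry for DNA content. At least three experiments, one representative shown.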
# [2] = system: HeLa; experiment: Induction of apoptosis in human HeLa cells assessed as increase in intracellular nitric oxide level at 100 uM after 1 hr by FACS relative to untreated control
# In short: (§2)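 HeLa cells at 80% confluence were exposed to 100 µM for 1, 3 or 24 h and then stained with 1 µM DAF-2 for 10 min in the dark. After trypsinization, DAF-2 fluorescence was measured by flow cytometry and taken as fold versus untreated cells. At least three experiments.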
# [3] = system: HeLa; experiment: Cell cycle arrest in human HeLa cells pretreated with 10 uM pifithrin-alpha for 1 hr assessed as G2/M phase accumulation at 100 uM after 24 hrs by FACS; in short: as §1
# [4] = system: HeLa; experiment: Induction of apoptosis in human HeLa cells assessed as increase in intracellular nitric oxide level at 100 uM after 3 hrs by FACS relative to untreated control; in short: as §2
# [5] = system: HeLa; experiment: Induction of apoptosis in human HeLa cells assessed as increase in intracellular peroxide level at 100 uM after 1 hr by FACS relative to untreated control
# In short: (§3)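 HeLa cells at 80% confluence were refed and exposed to 100 µM for 1, 3 or 24 h. They were loaded with 10 µM DCFH-DA for 30 min in the dark, trypsinized and resuspended in PBS. DCF fluorescence was measured by flow cytometry and expressed as fold versus untreated cells. At least three experiments.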
# [6] = system: HeLa; experiment: Cell cycle arrest in human HeLa cells assessed as G1 phase accumulation at 100 uM after 24 hrs by FACS
# In short: (§4)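 HeLa cells seeded 5 × 10^5 per dish 48 h ahead in DMEM with 10% FCS, then exposed to compound for 24 h (DMSO 0.1% final). Adherent and floating cells pooled, fixed in PBS-MeOH (1:2) at 4 °C for at least 18 h, and stained with PI (50 µg/mL) plus RNase A for 30 min at room temperature. Flow cytometry at 488 nm excitation, doublets gated out; phase percentages taken from DNA histograms.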
# [7] = system: HeLa; experiment: Induction of apoptosis in human HeLa cells assessed as increase in intracellular hydrogen peroxide level at 100 uM after 24 hrs by FACS relative to untreated control; in short: as §3
# [8] = system: HeLa; experiment: Cell cycle arrest in human HeLa cells pretreated with 10 mM glutathione ethyl ester for 1 hr assessed as subG1 phase accumulation at 100 uM after 24 hrs by FACS; in short: as §1
# [9] = system: HeLa; experiment: Induction of apoptosis in human HeLa cells pretreated with 10 uM pifithrin-alpha for 1 hr at 100 uM after 24 hrs by TUNEL assay
# In short: (§5)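 HeLa in DMEM/10% FCS, untreated or pretreated 1 h with listed inhibitor, then 100 µM agent (0.1% DMSO final) for 24 h. Pooled cells fixed in 1% paraformaldehyde (30 min, 4 °C), 70% EtOH (30 min, −20 °C); strand breaks labelled with TdT/fluorescein-BrdUTP (1 h, 37 °C), PI/RNase counterstain; flow cytometry, % apoptotic cells; ≥3 experiments.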
# [10] = system: HeLa; experiment: Induction of apoptosis in human HeLa cells assessed as increase caspase 3/7 activities at 100 uM after 6 hrs by FACS relative to control
# In short: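 After 3–24 h exposure at 100 µM, HeLa cells were trypsinized. 1 × 10^6 cells in DMEM were mixed 1:1 with Z-DEVD-R110 substrate reagent and incubated 1 h at 37 °C, then washed. Released R110 read per cell by flow cytometry (ex 488/em 520 nm) and expressed as fold over untreated cells. At least three runs.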
# [11] = system: HeLa; experiment: Induction of apoptosis in human HeLa cells assessed as increase p53 expression at 100 uM after 12 hrs by FACS
# In short: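 Cells at 60% confluence were exposed to 100 µM for 0–24 h. Floating and adherent cells were fixed in 1% paraformaldehyde (15 min, 4 °C) and permeabilized in 70% EtOH. They were stained with FITC-anti-p53 monoclonal antibody for 1 h at 37 °C, then with PI/RNase. Flow cytometry gave the percentage of p53-positive cells.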
# [12] = system: HeLa; experiment: Induction of apoptosis in human HeLa cells pretreated with 10 uM Dexamethasone for 1 hr at 100 uM after 24 hrs by TUNEL assay; in short: as §5
# [13] = system: HeLa; experiment: Cell cycle arrest in human HeLa cells pretreated with 5 uM cyclosporin A for 1 hr assessed as S phase accumulation at 100 uM after 24 hrs by FACS; in short: as §1
# [14] = system: HeLa; experiment: Induction of apoptosis in human HeLa cells assessed as increase p53 expression at 100 uM after 24 hrs by FACS
# In short: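 HeLa seeded at 5 × 10^5 cells/dish 48 h before, in DMEM with 10% FCS; medium renewed at 60% confluence, then 100 µM agent (0.1% DMSO final) for 0–24 h. Pooled floating and adherent cells fixed in 1% paraformaldehyde (15 min, 4 °C), permeabilized in 70% EtOH (30 min, 4 °C), then FITC-conjugated mouse anti-p53 mAb (1 h, 37 °C), PI/RNase counterstain; flow cytometry, % p53-positive cells; ≥3 experiments.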
# [15] = system: HeLa; experiment: Induction of apoptosis in human HeLa cells assessed as number of cells with decreased mitochondrial membrane potential at 100 uM after 9 hrs by measuring rhodamine 123 fluorescence intensity; parameters: scale not given: the % may be the effect or the level left
# In short: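 Cells in DMEM/10% FCS, medium renewed at 80% confluence, then 100 µM agent (0.1% DMSO final) for 1–24 h. Stained with 5 µM rhodamine 123 for 30 min in the dark, washed, trypsinized and resuspended in PBS; flow cytometry, percentage of cells with weak rhodamine 123 staining (reduced ΔΨm); at least three experiments, representative shown.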
# [16] = system: HeLa; experiment: Cell cycle arrest in human HeLa cells assessed as G2/M phase accumulation at 25 after 24 hrs by FACS; in short: as §4
# [17] = system: HeLa; experiment: Cell cycle arrest in human HeLa cells assessed as G2/M phase accumulation at 50 uM after 24 hrs by FACS; in short: as §4
# [18] = system: HeLa; experiment: Induction of apoptosis in human HeLa cells assessed as increase in intracellular glutathione-depleted cell population at 100 uM after 24 hrs by FACS
# In short: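 HeLa cells at 80% confluence got fresh medium and were exposed for 24 h. Adherent and floating cells were pooled, adjusted to (1-2) × 10^6/mL and stained with 25 µM CMF-DA for 30 min at 37 °C. After washing, flow cytometry scored the percentage of GSH-negative cells. At least three experiments.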
# [19] = system: HeLa; experiment: Cell cycle arrest in human HeLa cells assessed as subG1 phase accumulation at 25 uM after 24 hrs by FACS; in short: as §4
# [20] = system: HeLa; experiment: Cell cycle arrest in human HeLa cells pretreated with 10 uM Dexamethasone for 1 hr assessed as G1 phase accumulation at 100 uM after 24 hrs by FACS; in short: as §1
smiles,measurement,setting,value
CCCCCCCCCCCCC/C=C(/C(=O)OC)[C@@H](O)C(C)=O [SECOKOTOMOLIDE A],Activity,[1],25.7%
same,fold change (FC),[2],2.1
same,Activity,[3],0%
same,fold change (FC),[4],2.1
same,fold change (FC),[5],3.4
same,Activity,[6],65.2%
same,fold change (FC),[7],3.9
same,Activity,[8],11.3%
same,Activity,[9],57.3%
same,fold change (FC),[10],5.9
same,Activity,[11],2.3%
same,Activity,[12],55.3%
same,Activity,[13],14.4%
same,Activity,[14],28.8%
same,Activity,[15],42.4%
same,Activity,[16],28.7%
same,Activity,[17],29%
same,Activity,[18],98%
same,Activity,[19],47.7%
same,Activity,[20],53.9%
